Assay type in all cases: cell-based
Data set [1] concerns the target T1, Sodium/glucose cotransporter 2 (Homo sapiens) (UniProt P31639).
T1 sequence (whole entry): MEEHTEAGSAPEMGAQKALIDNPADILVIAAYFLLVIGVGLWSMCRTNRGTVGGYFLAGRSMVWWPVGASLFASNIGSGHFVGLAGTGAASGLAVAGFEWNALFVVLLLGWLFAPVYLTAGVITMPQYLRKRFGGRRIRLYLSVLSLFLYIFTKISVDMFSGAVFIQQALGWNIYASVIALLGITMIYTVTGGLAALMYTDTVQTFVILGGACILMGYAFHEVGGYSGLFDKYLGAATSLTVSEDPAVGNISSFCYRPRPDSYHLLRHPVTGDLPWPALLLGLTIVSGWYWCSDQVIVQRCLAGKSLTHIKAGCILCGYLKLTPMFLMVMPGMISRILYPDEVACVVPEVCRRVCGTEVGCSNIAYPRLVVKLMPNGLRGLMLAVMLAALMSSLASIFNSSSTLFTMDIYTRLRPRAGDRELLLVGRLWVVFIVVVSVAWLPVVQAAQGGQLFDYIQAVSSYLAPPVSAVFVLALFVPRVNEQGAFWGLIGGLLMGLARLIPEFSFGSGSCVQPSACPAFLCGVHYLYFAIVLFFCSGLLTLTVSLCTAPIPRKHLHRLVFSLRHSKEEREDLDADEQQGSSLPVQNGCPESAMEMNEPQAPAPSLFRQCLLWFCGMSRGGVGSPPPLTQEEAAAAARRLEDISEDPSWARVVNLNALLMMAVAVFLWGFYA
The data set can be described thus: Inhibition of human SGLT2 expressed in HEK293 cells assessed as reduction in 2-deoxyglucose uptake at 100 uM pretreated for 10 mins followed by 2-deoxyglucose addition in presence of sodium buffer measured after 1 hr by resazurin dye based fluorescence assay. Summed up: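 Stably transfected HEK293 expressing human SGLT2 (pCMV6-Neo, G418-selected), 2.0 × 10^4 cells/well, 24 h; 1 h preincubation in KRPH buffer at 37 °C; compound 100 µM; 2-deoxyglucose 1 mM, 1 h at 37 °C; NaOH lysis at 80-85 °C, neutralised; enzymatic cycling (G6PDH, NADP+, diaphorase, 10 µM resazurin, pH 8.2) 15-20 h; fluorescence ex 560/em 590 nm. Mean ± SD, three independent experiments.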

Data set [2] concerns the target T2, Sodium/glucose cotransporter 2 (Homo sapiens, UniProt P31639).
T2 sequence (P31639 whole entry): T1 sequence (whole entry)
The data set can be described thus: Inhibition of human SGLT2 expressed in HEK293 cells assessed as reduction in 2-deoxyglucose uptake pretreated for 10 mins followed by 2-deoxyglucose addition in presence of sodium buffer measured after 1 hr by resazurin dye based fluorescence assay. Background: Resazurin is reduced to fluorescent resorufin, in cell work by metabolically active cells.

Data set [3] has as its target T3, Sodium/glucose cotransporter 1 (Homo sapiens, UniProt P13866).
T3 sequence (P13866 whole entry): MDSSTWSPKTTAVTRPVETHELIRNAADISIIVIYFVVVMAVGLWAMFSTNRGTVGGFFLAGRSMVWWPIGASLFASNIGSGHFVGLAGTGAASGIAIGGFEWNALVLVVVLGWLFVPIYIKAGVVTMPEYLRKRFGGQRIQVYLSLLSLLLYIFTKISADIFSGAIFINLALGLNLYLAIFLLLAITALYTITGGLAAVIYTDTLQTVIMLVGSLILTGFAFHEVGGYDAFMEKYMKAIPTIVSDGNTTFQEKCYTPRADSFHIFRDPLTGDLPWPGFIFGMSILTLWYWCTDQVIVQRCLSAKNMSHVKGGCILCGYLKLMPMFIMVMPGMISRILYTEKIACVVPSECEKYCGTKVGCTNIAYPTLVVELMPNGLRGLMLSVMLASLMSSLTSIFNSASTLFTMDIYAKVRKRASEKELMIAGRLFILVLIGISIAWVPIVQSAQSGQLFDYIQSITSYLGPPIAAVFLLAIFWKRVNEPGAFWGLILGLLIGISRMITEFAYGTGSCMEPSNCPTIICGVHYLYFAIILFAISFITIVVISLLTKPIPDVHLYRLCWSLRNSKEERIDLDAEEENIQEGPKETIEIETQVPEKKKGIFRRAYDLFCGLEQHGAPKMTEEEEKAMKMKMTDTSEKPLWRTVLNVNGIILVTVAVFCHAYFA
The experiment in a line: Inhibition of human SGLT1 expressed in HEK293 cells assessed as reduction in 2-deoxyglucose uptake at 100 uM pretreated for 10 mins followed by 2-deoxyglucose addition in presence of sodium buffer measured after 1 hr by resazurin dye based fluorescence assay. To be noted: hek293, 1 h.

The next data set concerns HEK293. The experiment in a line: Cytotoxicity in HEK293 cells assessed as cell viability at 100 uM measured after 20 to 24 hrs by Cell-Titer Blue fluorescence assay. To be noted: human, hek293, 100 µM. Summed up: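 HEK293 cells (DMEM, 10% FBS, 37 °C, 5% CO2) seeded 2.0 × 10^4 cells/well 24 h before; compound at 100 µM in triplicate, 20-24 h at 37 °C; CellTiter-Blue 4 h at 37 °C; fluorescence ex 560/em 590 nm; viability as treated/untreated fluorescence ratio, %. DMSO-treated wells run alongside. Mean ± SD of three independent experiments.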

Data set [4] in a line: Inhibition of GLUT in HEK293 cells assessed as reduction in 2-deoxyglucose uptake at 100 uM pretreated for 10 mins followed by 2-deoxyglucose addition in presence of choline buffer measured after 1 hr by resazurin dye based fluorescence assay. To be noted: human. Summed up:
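SGLT1 and SGLT2 stable HEK293 lines (G418-selected) assayed in sodium-free buffer, NaCl replaced by choline chloride; compounds at 100 µM; phlorizin and cytochalasin B as controls. 2-deoxyglucose 1 mM, 1 h at 37 °C; lysis in 0.1 M NaOH, 80-85 °C 40 min, neutralised; G6PDH/NADP+/diaphorase/resazurin cycling 15-20 h at 37 °C; resorufin fluorescence ex 560/em 590 nm.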

Calls of active or inactive are those of the source. No cut-off for these calls is given here.

By IC50 is commonly meant the midpoint of a concentration-inhibition curve.

Take `O=C(/C=C/c1ccccc1)c1c(O)cc(O)cc1O` [2',4',6-TRIHYDROXYCHALCONE]: the inhibition entry in data set [1] is “Active”.
Consider `CCOc1ccc(CCC(=O)c2c(O)cc(O)c([C@@H]3O[C@H](CO)[C@@H](O)[C@H](O)[C@H]3O)c2O)cc1`, for which, in data set [2], the IC50 was 0.0217 µM. Besides, the “inhibition (INH)” value in data set [3] was “Active”; in data set [4] it was “Not Active”. Also, the Activity result in the data set on HEK293 is reported as “Non-Toxic”. In addition, the inhibition entry in data set [1] is “Active”.
Turning to `CCCOc1ccc(CCC(=O)c2c(O)cc(O)cc2O)cc1`, the IC50 in data set [2] was 16.4 µM. Further, the “inhibition (INH)” value in data set [3] and in data set [4] was “Active” throughout. For the same compound, in the data set with HEK293, the Activity entry is on record as “Non-Toxic”. Further, in data set [1], the inhibition entry was “Active”.
In the case of `CCOc1ccc(Cc2cc([C@@H]3O[C@H](CO)[C@@H](O)[C@H](O)[C@H]3O)ccc2Cl)cc1` [DAPAGLIFLOZIN], the “inhibition (INH)” value in data set [3] is listed as “Active”. Further, the inhibition entry in data set [1] is “Active”.
Turning to `O=C(CCc1ccccc1)c1c(O)cc(O)c([C@@H]2O[C@H](CO)[C@@H](O)[C@H](O)[C@H]2O)c1O`, the half-inhibitory concentration (IC50) in data set [2] was found to be 0.0198 µM. Further, the “inhibition (INH)” value in data set [3] was “Active”; in data set [4], “Not Active”. In addition, the Activity result in the data set on HEK293 was “Non-Toxic”. Further, in data set [1], the inhibition entry was “Active”.
Turning to `O=C(CCc1ccc(O)cc1)c1c(O)cc(O)cc1O[C@@H]1O[C@H](CO)[C@@H](O)[C@H](O)[C@H]1O` [PHLORIZIN], the Activity result in the data set with HEK293 is listed as “Non-Toxic”. Moreover, the inhibition result in data set [1] was “Active”.
Regarding `O=C(/C=C/c1ccc(OCc2ccccc2)cc1)c1c(O)cc(O)cc1O`, the IC50 in data set [2] was found to be 22.7 µM. Also, the “inhibition (INH)” value in data set [3] and in data set [4] was “Active” in each case. The Activity result in the data set on HEK293 is recorded as “Non-Toxic”. Moreover, the inhibition entry in data set [1] is “Active”.
With `O=C(/C=C/c1ccc(F)cc1)c1c(O)cc(O)cc1O` [4-FLUORO-2',4',6'-TRIHYDROXYCHALCONE], in data set [2], the IC50 amounted to 51.7 µM. The “inhibition (INH)” value in data set [3] and in data set [4] was “Active” throughout. Besides, in the data set on HEK293, the Activity result is on record as “Non-Toxic”. Moreover, in data set [1], the inhibition entry was “Active”.
Consider `O=C(/C=C/c1ccc(Br)cc1)c1c(O)cc(O)cc1O` [4-BROMO-2',4',6'-TRIHYDROXYCHALCONE], for which, in data set [2], the half-inhibitory concentration (IC50) was 23.5 µM. Besides, the “inhibition (INH)” value in data set [3] and in data set [4] was “Active” throughout. Further, the Activity entry with HEK293 is given as “Non-Toxic”. Moreover, the inhibition entry in data set [1] was “Active”.
With `COc1ccc(/C=C/C(=O)c2c(O)cc(O)cc2O)cc1` [4-METHOXYL-2',4',6'-TRIHYDROXYCHALCONE], the 50% inhibitory concentration (IC50) in data set [2] came to 18.2 µM. For the same compound, the “inhibition (INH)” value in data set [3] and in data set [4] was “Active” in each case. Further, in the data set on HEK293, the Activity result is “Non-Toxic”. Also, the inhibition entry in data set [1] is “Active”.
With `COc1ccc(CCC(=O)c2c(O)cc(O)cc2O)cc1`, the IC50 in data set [2] came to 18.7 µM. Further, the “inhibition (INH)” value in data set [3] and in data set [4] was “Active” throughout. Also, in the data set on HEK293, the Activity entry is recorded as “Non-Toxic”. The inhibition result in data set [1] was “Active”.
For the compound `O=C(CCc1ccccc1)c1c(O)cc(O)cc1O`, in data set [2], the IC50 was found to be 14.7 µM. For the same compound, the “inhibition (INH)” value in data set [3] and in data set [4] was “Active” in each case. Besides, in the data set with HEK293, the Activity result was “Non-Toxic”. For the same compound, in data set [1], the inhibition entry was “Active”.
On to `C=CCOc1ccc(/C=C/C(=O)c2c(O)cc(O)cc2O)cc1`, for which the IC50 in data set [2] was 26.2 µM. The “inhibition (INH)” value in data set [3] and in data set [4] was “Active” each time. For the same compound, in the data set on HEK293, the Activity entry is “Non-Toxic”. Besides, the inhibition result in data set [1] is “Active”.
Regarding `Cc1ccc(CCC(=O)c2c(O)cc(O)c([C@@H]3O[C@H](CO)[C@@H](O)[C@H](O)[C@H]3O)c2O)cc1`, the half-maximal inhibitory concentration (IC50) in data set [2] worked out at 0.0182 µM. The “inhibition (INH)” value is reported as “Active” in data set [3] and “Not Active” in data set [4]. The Activity result in the data set on HEK293 was “Non-Toxic”. In data set [1], the inhibition entry is “Active”.
For the compound `Cc1ccc(CCC(=O)c2c(O)cc(O)cc2O)cc1`, the IC50 in data set [2] came to 18 µM. The “inhibition (INH)” value in data set [3] and in data set [4] was “Active” each time. The Activity entry in the data set with HEK293 was “Non-Toxic”. Also, in data set [1], the inhibition result is “Active”.
As to `CCOc1ccc(CCC(=O)c2c(O)cc(O)cc2O)cc1`, in data set [2], the IC50 stood at 16.7 µM. In addition, the “inhibition (INH)” value in data set [3] and in data set [4] was “Active” in each case. In addition, in the data set with HEK293, the Activity entry is “Non-Toxic”. The inhibition result in data set [1] is “Active”.
Take `CCCOc1ccc(CCC(=O)c2c(O)cc(O)c([C@@H]3O[C@H](CO)[C@@H](O)[C@H](O)[C@H]3O)c2O)cc1`: the IC50 in data set [2] amounted to 0.0227 µM. Further, the “inhibition (INH)” value is “Active” in data set [3] and “Not Active” in data set [4]. Also, the Activity result in the data set with HEK293 was “Non-Toxic”. The inhibition result in data set [1] was “Active”.
Regarding `O=C(CCc1ccc(F)cc1)c1c(O)cc(O)c([C@@H]2O[C@H](CO)[C@@H](O)[C@H](O)[C@H]2O)c1O`, the IC50 in data set [2] was found to be 0.0091 µM. Moreover, the figures for the “inhibition (INH)” value in data set [3] and in data set [4] were “Active” and “Not Active”, respectively. Moreover, the Activity entry with HEK293 is “Non-Toxic”. In addition, in data set [1], the inhibition result is “Active”.
Take `O=C(CCc1ccc(F)cc1)c1c(O)cc(O)cc1O`: the IC50 in data set [2] worked out at 15.8 µM. The “inhibition (INH)” value in data set [3] and in data set [4] was “Active” each time. In addition, the Activity entry in the data set on HEK293 is “Non-Toxic”. Also, the inhibition result in data set [1] was “Active”.
On to `Cc1ccc(/C=C/C(=O)c2c(O)cc(O)cc2O)cc1`, for which, in data set [2], the IC50 came to 34.1 µM. Moreover, the “inhibition (INH)” value in data set [3] and in data set [4] was “Active” throughout. Moreover, in the data set with HEK293, the Activity result is given as “Non-Toxic”. Further, the inhibition result in data set [1] is “Active”.
Regarding `CCOc1ccc(/C=C/C(=O)c2c(O)cc(O)cc2O)cc1`, the IC50 in data set [2] was 26 µM. Besides, the “inhibition (INH)” value in data set [3] and in data set [4] was “Active” each time. Also, the Activity entry in the data set on HEK293 is on record as “Non-Toxic”. In data set [1], the inhibition result was “Active”.
Consider `O=C(CCc1ccc(O)cc1)c1c(O)cc(O)cc1O` [PHLORETIN], for which, in data set [2], the IC50 came out at 18.3 µM. Moreover, the Activity result in the data set with HEK293 was “Non-Toxic”. Also, the inhibition entry in data set [1] was “Active”. Moreover, the “inhibition (INH)” value in data set [4] is “Active”.

For the origin of these results see ChEMBL document CHEMBL4002619, “Targeting Type 2 Diabetes with C-Glucosyl Dihydrochalcones as Selective Sodium Glucose Co-Transporter 2 (SGLT2) Inhibitors: Synthesis and Biological Evaluation” (J Med Chem, 2017).
